Results taken from ChEMBL document CHEMBL1151848, “Aryl nucleoside H-phosphonates. Part 16: synthesis and anti-HIV-1 activity of di-aryl nucleoside phosphotriesters” (Bioorg Med Chem, 2009).

Columns and labels:
[1] = Chemical stability assessed as chemical hydrolysis half life in RPMI-1640 culture medium by HPLC analysis; type: physicochemical
Procedure, shortened: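 Chemical hydrolysis of the compounds was followed in RPMI-1640 medium alone.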

[2] = Cytotoxicity against human MT4 cells after 96 hrs by MTT assay; type: cell-based
Procedure, shortened: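 Exponentially growing mock-infected MT-4 cells were seeded at 1 × 10⁵ cells/ml in RPMI-1640 with 10% FCS, penicillin G and streptomycin. They were incubated with serial compound dilutions at 37 °C in humidified 5% CO₂, and viability was read by MTT after 96 h. CC50 is the concentration reducing viability by 50%, as the mean of three independent determinations.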

[3] = tested on: Human immunodeficiency virus 1; assay: Antiviral activity against HIV1 3B infected in human MT4 cells assessed as protection from virus-induced cytopathogenicity after 4 days by MTT assay; type: functional, organism-based; details: Human immunodeficiency virus 1, 3B, MT4, 96 h
Procedure, shortened: (§1)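 MT-4 cells, acutely infected at m.o.i. 0.01, were used to read inhibition of HIV-1-induced cytopathogenicity. Compounds were made as 100 mM DMSO stocks and diluted in culture medium. Viability was read by MTT. EC50 is the concentration giving 50% protection, as the mean (+SD) of three independent determinations.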

[4] = Selectivity index, ratio of CC50 for human MT4 cells to EC50 for HIV1 3B; type: toxicity, cell-based; details: read-out: Ratio CC50/EC50
[5] = tested on: Human immunodeficiency virus 1; assay: Antiviral activity against non-nucleoside reverse transcriptase inhibitor-resistant HIV1 bearing reverse transcriptase N119 (Y181C) mutation infected in human MT4 cells assessed as protection from virus-induced cytopathogenicity after 4 days by MTT assay; type: functional, organism-based; details: Human immunodeficiency virus 1, MT4, 96 h; procedure, shortened: as §1
[6] = tested on: Human immunodeficiency virus 1; assay: Antiviral activity against non-nucleoside reverse transcriptase inhibitor-resistant HIV1 bearing reverse transcriptase A17 (K103N, Y181C) mutation infected in human MT4 cells assessed as protection from virus-induced cytopathogenicity after 4 days by MTT assay; type: functional, organism-based; details: Human immunodeficiency virus 1, MT4, 96 h; procedure, shortened: as §1
[7] = tested on: Human immunodeficiency virus 1; assay: Antiviral activity against efavirenz-resistant HIV1 infected in human MT4 cells assessed as protection from virus-induced cytopathogenicity after 4 days by MTT assay; type: functional, organism-based; details: Human immunodeficiency virus 1, MT4, 96 h; procedure, shortened: as §1
[8] = tested on: Human immunodeficiency virus 1; assay: Antiviral activity against azidothymidine-resistant HIV1 infected in human MT4 cells assessed as protection from virus-induced cytopathogenicity after 4 days by MTT assay; type: functional, organism-based; details: Human immunodeficiency virus 1, MT4, 96 h; procedure, shortened: as §1
[9] = tested on: Human immunodeficiency virus 1; assay: Antiviral activity against MDR1-resistant HIV1 infected in human MT4 cells assessed as protection from virus-induced cytopathogenicity after 4 days by MTT assay; type: functional, organism-based; details: Human immunodeficiency virus 1, MT4, 96 h; procedure, shortened: as §1
[10] = Chemical stability assessed as enzymatic hydrolysis half life in RPMI-1640 culture medium containing heat non-inactivated fetal bovine serum by HPLC analysis; type: physicochemical; details: cattle
Procedure, shortened: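 Enzymatic hydrolysis by phosphoesterases was followed in RPMI-1640 containing heat non-inactivated FBS (RPMI/FBS 9:1, v/v).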

[11] = Chemical stability in RPMI-1640 culture medium at 2 uM up to 6 days by HPLC analysis; type: physicochemical; details: 144 h

Question: For Cc1cn([C@H]2C[C@H](N=[N+]=[N-])[C@@H](COP(=O)(Oc3ccccc3)Oc3cncc(Cl)c3)O2)c(=O)[nH]c1=O (stereo partly drawn), which half-life [1] is on record?
Answer: The half-life was 25.1 h.

Question: What about the CC50 at 96 h [2] of the same compound?
Answer: Its CC50 at 96 h is 100000 nM.

Question: And the EC50 [3]?
Answer: The EC50 was 40 nM.

Question: And the selectivity ratio [4]?
Answer: The selectivity ratio was 2500.

Question: And the EC50 [5]?
Answer: The EC50 was 50 nM.

Question: What about the EC50 [6] of the same compound?
Answer: The EC50 was 10 nM.

Question: And the EC50 [7]?
Answer: The EC50 was 10 nM.

Question: And the EC50 [8]?
Answer: The EC50 was 1500 nM.

Question: And the EC50 [9]?
Answer: The EC50 was 600 nM.

Question: For Cc1cn([C@H]2C[C@H](N=[N+]=[N-])[C@@H](COP(=O)(O)Oc3cccnc3)O2)c(=O)[nH]c1=O, which half-life [10] is on record?
Answer: The half-life was 3.88 h.

Question: And the Stability [11]?
Answer: Its Stability is “Stable”.

Question: For Cc1cn([C@H]2C[C@H](N=[N+]=[N-])[C@@H](COP(=O)(Oc3ccc(Br)cc3)Oc3cccnc3)O2)c(=O)[nH]c1=O (stereo partly drawn), which half-life [1] is on record?
Answer: Its half-life is 44.3 h.

Question: What about the CC50 at 96 h [2] of the same compound?
Answer: Its CC50 at 96 h is 94000 nM.

Question: What about the EC50 [3] of the same compound?
Answer: The EC50 was 30 nM.

Question: And the selectivity ratio [4]?
Answer: Its selectivity ratio is 3130.

Question: And the EC50 [5]?
Answer: Its EC50 is 50 nM.

Question: And the EC50 [6]?
Answer: The EC50 was 10 nM.

Question: And the EC50 [7]?
Answer: The EC50 was 20 nM.

Question: What about the EC50 [8] of the same compound?
Answer: Its EC50 is 1800 nM.

Question: What about the EC50 [9] of the same compound?
Answer: The EC50 was 500 nM.

Question: Which half-life [1] does the source give for Cc1cn([C@H]2C[C@H](N=[N+]=[N-])[C@@H](COP(=O)(Oc3ccccc3)Oc3cccnc3)O2)c(=O)[nH]c1=O (stereo partly drawn) here?
Answer: Its half-life is 50.2 h.

Question: What about the CC50 at 96 h [2] of the same compound?
Answer: The CC50 at 96 h was > 100000 nM.

Question: What about the EC50 [3] of the same compound?
Answer: The EC50 was 50 nM.

Question: And the selectivity ratio [4]?
Answer: The selectivity ratio was > 2000.

Question: And the EC50 [5]?
Answer: Its EC50 is 40 nM.

Question: And the EC50 [6]?
Answer: The EC50 was 20 nM.

Question: And the EC50 [7]?
Answer: The EC50 was 30 nM.

Question: What about the EC50 [8] of the same compound?
Answer: The EC50 was 2300 nM.

Question: What about the EC50 [9] of the same compound?
Answer: Its EC50 is 500 nM.

Question: What does the source list for Cc1cn([C@H]2C[C@H](N=[N+]=[N-])[C@@H](COP(=O)(O)Oc3ccc(Cl)cc3Cl)O2)c(=O)[nH]c1=O?
Answer: half-life [10]: 3.03 h; Stability [11]: Stable

Question: With Cc1cn([C@H]2C[C@H](N=[N+]=[N-])[C@@H](CO)O2)c(=O)[nH]c1=O [ZIDOVUDINE] as the compound, how does the CC50 at 96 h [2] read?
Answer: The CC50 at 96 h was 60000 nM.

Question: What about the selectivity ratio [4] of the same compound?
Answer: Its selectivity ratio is > 6000.

Question: What about the EC50 [5] of the same compound?
Answer: The EC50 was 10 nM.

Question: What about the EC50 [6] of the same compound?
Answer: The EC50 was 10 nM.

Question: What about the EC50 [7] of the same compound?
Answer: Its EC50 is 10 nM.

Question: What about the EC50 [8] of the same compound?
Answer: The EC50 was 600 nM.

Question: What about the EC50 [9] of the same compound?
Answer: The EC50 was 100 nM.

Question: Which half-life [10] does the source give for O=c1ccn([C@H]2CC[C@@H](COP(=O)(O)Oc3ccccc3)O2)c(=O)[nH]1 here?
Answer: The half-life was 25.1 h.

Question: And the Stability [11]?
Answer: Its Stability is “Stable”.

Question: For O=c1ccn([C@H]2CC[C@@H](CO)O2)c(=O)[nH]1, which CC50 at 96 h [2] is on record?
Answer: The CC50 at 96 h was > 100000 nM.

Question: And the EC50 [3]?
Answer: Its EC50 is > 100000 nM.

Question: With O=c1ccn([C@H]2CC[C@@H](COP(=O)(Oc3ccccc3)Oc3cccnc3)O2)c(=O)[nH]1 (stereo partly drawn) as the compound, how does the half-life [1] read?
Answer: The half-life was 64.2 h.

Question: What about the CC50 at 96 h [2] of the same compound?
Answer: Its CC50 at 96 h is > 100000 nM.

Question: What about the EC50 [3] of the same compound?
Answer: The EC50 was 38000 nM.

Question: What about the selectivity ratio [4] of the same compound?
Answer: Its selectivity ratio is > 2.

Question: What about the EC50 [5] of the same compound?
Answer: Its EC50 is 30000 nM.

Question: And the EC50 [6]?
Answer: The EC50 was 11000 nM.

Question: What about the EC50 [7] of the same compound?
Answer: Its EC50 is 20000 nM.

Question: And the EC50 [8]?
Answer: The EC50 was > 100000 nM.

Question: What about the EC50 [9] of the same compound?
Answer: Its EC50 is > 100000 nM.

Question: What does the source list for O=c1ccn([C@H]2CC[C@@H](COP(=O)(Oc3ccncc3)Oc3cccnc3)O2)c(=O)[nH]1 (stereo partly drawn)?
Answer: half-life [1]: 7 h; CC50 at 96 h [2]: > 100000 nM; EC50 [3]: 14000 nM; selectivity ratio [4]: > 7; EC50 [5]: 9000 nM; EC50 [6]: 5000 nM; EC50 [7]: 7000 nM; EC50 [8]: > 100000 nM; EC50 [9]: ≥ 100000 nM

Question: For Cc1cn([C@H]2C[C@H](N=[N+]=[N-])[C@@H](COP(=O)(Oc3ccc(Cl)cc3)Oc3cccnc3)O2)c(=O)[nH]c1=O (stereo partly drawn), which half-life [1] is on record?
Answer: The half-life was 55 h.

Question: What about the CC50 at 96 h [2] of the same compound?
Answer: Its CC50 at 96 h is ≥ 100000 nM.

Question: And the EC50 [3]?
Answer: The EC50 was 30 nM.

Question: And the selectivity ratio [4]?
Answer: Its selectivity ratio is > 3330.

Question: What about the EC50 [5] of the same compound?
Answer: The EC50 was 40 nM.

Question: What about the EC50 [6] of the same compound?
Answer: Its EC50 is 10 nM.

Question: And the EC50 [7]?
Answer: The EC50 was 10 nM.

Question: What about the EC50 [8] of the same compound?
Answer: Its EC50 is 1900 nM.

Question: And the EC50 [9]?
Answer: Its EC50 is 700 nM.

Question: For Cc1cn([C@H]2C[C@H](N=[N+]=[N-])[C@@H](COP(=O)(Oc3cccnc3)Oc3cccnc3)O2)c(=O)[nH]c1=O, which half-life [1] is on record?
Answer: The half-life was 4.92 h.

Question: What about the CC50 at 96 h [2] of the same compound?
Answer: The CC50 at 96 h was > 100000 nM.

Question: And the EC50 [3]?
Answer: The EC50 was 10 nM.

Question: What about the selectivity ratio [4] of the same compound?
Answer: Its selectivity ratio is > 10000.

Question: And the EC50 [5]?
Answer: Its EC50 is 10 nM.

Question: And the EC50 [6]?
Answer: The EC50 was 3 nM.

Question: And the EC50 [7]?
Answer: The EC50 was 10 nM.

Question: And the EC50 [8]?
Answer: Its EC50 is 700 nM.

Question: And the EC50 [9]?
Answer: Its EC50 is 100 nM.
